According to PubChem BioAssay AID651945 (The Scripps Research Institute Molecular Screening Center, 2012):

Target: Heat shock 70 kDa protein 1A (Homo sapiens) (UniProt P0DMV8)
Assay: Hsp70 gene expression change – cell-based, fluorescence, HeLa, orthogonal assay, late-stage follow-up (AID 651945)
Conditions: HeLa Hsp70 mRNA, qRT-PCR, 4 h; at 10 µM; stronger effect = higher value
Method in brief: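 Material: HeLa cells; control set: DMSO vehicle baseline; medium: HEPES-buffered DMEM, 10% FBS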

Chain of Heat shock 70 kDa protein 1A (Homo sapiens) (P0DMV8 whole entry, looked up): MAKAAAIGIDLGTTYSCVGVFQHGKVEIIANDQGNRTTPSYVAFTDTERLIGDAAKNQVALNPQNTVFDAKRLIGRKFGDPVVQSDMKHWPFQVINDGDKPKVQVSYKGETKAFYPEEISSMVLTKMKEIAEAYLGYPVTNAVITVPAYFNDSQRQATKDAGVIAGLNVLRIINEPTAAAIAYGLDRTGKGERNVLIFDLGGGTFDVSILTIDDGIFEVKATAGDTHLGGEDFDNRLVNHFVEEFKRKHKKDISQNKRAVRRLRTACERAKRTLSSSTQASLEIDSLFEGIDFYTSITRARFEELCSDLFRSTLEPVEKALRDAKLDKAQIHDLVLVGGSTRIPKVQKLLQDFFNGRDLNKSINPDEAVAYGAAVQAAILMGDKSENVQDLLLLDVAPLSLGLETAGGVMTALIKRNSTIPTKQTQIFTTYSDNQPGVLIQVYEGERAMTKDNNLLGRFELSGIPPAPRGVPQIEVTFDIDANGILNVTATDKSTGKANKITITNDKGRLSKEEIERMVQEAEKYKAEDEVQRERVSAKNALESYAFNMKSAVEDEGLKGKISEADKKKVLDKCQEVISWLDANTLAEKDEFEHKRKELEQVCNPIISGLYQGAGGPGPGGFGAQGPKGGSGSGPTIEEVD

Which fold change does the source give for `COc1ccc(/C=C/C=C2C(=O)NC(=O)NC2=O)cc1` here?
Its fold change is 2.4.
